In data set [1] the target is NACHT, LRR and PYD domains-containing protein 3 (Mus musculus) (UniProt Q8R4B8). In words: Inhibition of NLRP3 inflammasome in LPS-primed C57BL/6 mouse bone marrow derived macrophages assessed as reduction in nigericin-induced caspase-1 activation at 10 to 100 uM preincubated for 1 hr followed by stimulation with nigericin measured after 30 mins by Western blot analysis.

Data set [2] shares this target. Briefly: Inhibition of NLRP3 in C57BL/6 mouse bone marrow derived macrophages assessed as reduction in LPS-induced IL-1beta gene expression at 10 to 100 uM preincubated for 30 mins followed by LPS stimulation measured after 4 hrs by qRT-PCR analysis. Put shortly: (§1)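 C57BL/6 bone marrow macrophages, differentiated with 20% L-cell medium, were preincubated with compound for 30 min. They were then left untreated or given LPS (1 ng/mL, 4 h). Tnfa, Il6 and Il1b expression was measured by quantitative RT-PCR as 2^-ΔΔCt.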

The subject of data set [3] is Rattus norvegicus. Briefly: Antiinflammatory activity in DNBS-induced Sprague-Dawley rat colitis model assessed as reduction in DNBS-induced spleen weight increase by measuring increase in spleen weight at 12.5 mg/kg/day, ig administered as suspension in olive oil for 6 days simulatneously with 6 days of DNBS-challenge measured daily during compound dosing (reference value: 39.3%). The format is functional. On the set-up: scale not given: the % may be the effect or the level left. Put shortly:
(§2)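 Spleen weight was used as an index of systemic inflammation. Rats had intrarectal DNBS (15 mg/0.25 mL 50% ethanol) and 6 days of intragastric dosing: 1 mg/kg/day in 1% methylcellulose, or 12.5–50 mg/kg/day in 0.2 mL olive oil. The spleen was weighed at sacrifice and expressed as percent increase versus control, n = 10.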

The nature of data set [4]: Cytotoxicity against human THP1 cells assessed as reduction in cell viability after 72 hrs by MTT assay. The format is cell-based. Conditions: THP-1 cells, read-out: TC50. Put shortly: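 Human THP-1 cells were exposed to 0.1–100 µM for 72 h, and viability was read by MTT. TC50 is the concentration that cuts viability by 50%; percent viable cells at 100 µM is also reported. Mean ± SEM of ≥3 experiments.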

The target in data set [5] is NACHT, LRR and PYD domains-containing protein 3 (Homo sapiens) (UniProt Q96P20). Briefly: Inhibition of NLRP3 in PMA-differentiated and LPS-primed human THP1 cells assessed as decrease in ATP-induced pyroptosis measured as LDH activity at 10 uM preincubated for 1 hr followed by ATP addition measured after 1 hr by colorimetric assay relative to control. Put shortly:
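THP-1 cells were PMA-differentiated and LPS-primed, then pretreated with vehicle or compound (10 µM, 1 h). Pyroptosis was triggered with ATP (5 mM). LDH in supernatant was measured colorimetrically 1 h after ATP and expressed as percent decrease versus vehicle, mean ± SEM of ≥3 experiments.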

For data set [6], the target named is NACHT, LRR and PYD domains-containing protein 3 (Mus musculus) (UniProt Q8R4B8). In words: Inhibition of NLRP3 inflammasome in LPS-primed C57BL/6 mouse bone marrow derived macrophages assessed as reduction in ATP-induced caspase-1 activation at 10 to 100 uM preincubated for 1 hr followed by stimulation with ATP measured after 30 mins by Western blot analysis.

Data set [7] shares this target. In words: Inhibition of NLRP3 inflammasome in LPS-primed C57BL/6 mouse bone marrow derived macrophages assessed as reduction in ATP-induced pyroptosis at 10 to 100 uM preincubated for 1 hr followed by stimulation with ATP measured after 30 mins by LDH release assay. An outline of the steps:
(§3)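 Bone marrow macrophages from C57BL/6 mice, differentiated with 20% L-cell medium, primed with LPS (1 µg/mL, 3 h). Test agent or vehicle was added for 1 h, then ATP (5 mM, 30 min) or nigericin (10 µM, 30 min). IL-1β in the medium was measured by ELISA. LDH in the medium was measured colorimetrically as % of total cellular LDH.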

The subject of data set [8] is Rattus norvegicus. Briefly: Antiinflammatory activity in DNBS-induced Sprague-Dawley rat colitis model assessed as reduction in DNBS-induced spleen weight increase by measuring increase in spleen weight at 50 mg/kg/day, ig administered as suspension in olive oil for 6 days simulatneously with 6 days of DNBS-challenge measured daily during compound dosing (reference value: 39.3%). In kind it is functional. More on the design: scale not given: the % may be the effect or the level left. An outline of the steps:
as §2

Data set [9] deals with NACHT, LRR and PYD domains-containing protein 3 (Mus musculus) (UniProt Q8R4B8). Briefly: Inhibition of NLRP3 inflammasome in LPS-primed C57BL/6 mouse bone marrow derived macrophages assessed as reduction in nigericin-induced IL-1beta production at 10 uM preincubated for 1 hr followed by stimulation with nigericin measured after 30 mins by ELISA. Put shortly: as §3
The target in data set [10] is NACHT, LRR and PYD domains-containing protein 3 (Homo sapiens) (UniProt Q96P20). Briefly: Inhibition of recombinant human NLRP3 ATPase assessed as hydrolysis of ATP at 50 uM preincubated for 15 mins followed by addition of ATP measured after 40 mins by ADP-Glo assay. Put shortly:
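Human recombinant NLRP3 (0.105 µg) in 20 mM Tris-HCl pH 7.8, 133 mM NaCl, 20 mM MgCl2, 3 mM KCl, 0.56 mM EDTA, 0.5% DMSO. Compound (100 or 50 µM) was preincubated 15 min at 37 °C, then ATP (250 µM) was added for 40 min at 37 °C. ADP was read by ADP-Glo luminescence. Result is % inhibition vs vehicle; mean ± SEM, ≥3 experiments.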

The species named for the next data set is Mus musculus. In words: Inhibition of NF-kB signaling pathway in C57BL/6 mouse bone marrow derived macrophages assessed as reduction in LPS-induced IL-6 gene expression at 10 to 100 uM preincubated for 30 mins followed by LPS stimulation measured after 4 hrs by qRT-PCR analysis. Put shortly:
as §1

Data set [11] can be described thus: Drug metabolism in Sprague-Dawley rat ileum tract assessed as 2-(2-chlorobenzyl)acrylic acid level at 12.5 mg as suspension in olive oil measured after 2 hrs by UHPLC-M. The format is ADME. Conditions: in vivo.
Data set [12] is described as follows: Stability of the compound in simulated gastric fluid at 1.56 mg as suspension in olive oil and pH 2 after 2 hrs by UHPLC-MS analysis. Put shortly: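 1.56 mg suspended in 100 µL olive oil, mixed with 100 µL SGF (pH 2, pepsin 3.2 mg/mL) for 2 h at 37 °C with shaking. Then 200 µL SIF (pH 7, pancreatin 2 mg/mL) was added for a further 2 h. Dedicated samples at 0, 30, 60 and 120 min were extracted with acetonitrile and analysed by UHPLC-MS. ≥3 repeats.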

In data set [13] the target is NACHT, LRR and PYD domains-containing protein 3 (Homo sapiens) (UniProt Q96P20). Briefly: Inhibition of recombinant YFP-tagged NLRP3 (unknown origin) expressed in HEK293 cells co-expressing luciferase assessed as reduction in nigericin-induced intracellular K+ decrease-mediated conformational changes in protein at 10 to 100 uM measured after 24 hrs by BRET assay. In kind it is cell-based. Put shortly: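 HEK293 cells stably expressing YFP-NLRP3-Luc were grown in DMEM with 10% FCS, plated on poly-L-lysine, and exposed to compound or vehicle (15 h per methods; 24 h per figure legend). Cells were washed, then BRET was read after adding coelenterazine-H (5 µM). Kinetics used nigericin (10 µM) in vehicle or high-K+ (140 mM) buffer. Slopes of three phases were taken; mean ± SEM, n = 5–12.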
NACHT, LRR and PYD domains-containing protein 3 (Homo sapiens), sequence (Q96P20 whole entry, the tested form may be a part): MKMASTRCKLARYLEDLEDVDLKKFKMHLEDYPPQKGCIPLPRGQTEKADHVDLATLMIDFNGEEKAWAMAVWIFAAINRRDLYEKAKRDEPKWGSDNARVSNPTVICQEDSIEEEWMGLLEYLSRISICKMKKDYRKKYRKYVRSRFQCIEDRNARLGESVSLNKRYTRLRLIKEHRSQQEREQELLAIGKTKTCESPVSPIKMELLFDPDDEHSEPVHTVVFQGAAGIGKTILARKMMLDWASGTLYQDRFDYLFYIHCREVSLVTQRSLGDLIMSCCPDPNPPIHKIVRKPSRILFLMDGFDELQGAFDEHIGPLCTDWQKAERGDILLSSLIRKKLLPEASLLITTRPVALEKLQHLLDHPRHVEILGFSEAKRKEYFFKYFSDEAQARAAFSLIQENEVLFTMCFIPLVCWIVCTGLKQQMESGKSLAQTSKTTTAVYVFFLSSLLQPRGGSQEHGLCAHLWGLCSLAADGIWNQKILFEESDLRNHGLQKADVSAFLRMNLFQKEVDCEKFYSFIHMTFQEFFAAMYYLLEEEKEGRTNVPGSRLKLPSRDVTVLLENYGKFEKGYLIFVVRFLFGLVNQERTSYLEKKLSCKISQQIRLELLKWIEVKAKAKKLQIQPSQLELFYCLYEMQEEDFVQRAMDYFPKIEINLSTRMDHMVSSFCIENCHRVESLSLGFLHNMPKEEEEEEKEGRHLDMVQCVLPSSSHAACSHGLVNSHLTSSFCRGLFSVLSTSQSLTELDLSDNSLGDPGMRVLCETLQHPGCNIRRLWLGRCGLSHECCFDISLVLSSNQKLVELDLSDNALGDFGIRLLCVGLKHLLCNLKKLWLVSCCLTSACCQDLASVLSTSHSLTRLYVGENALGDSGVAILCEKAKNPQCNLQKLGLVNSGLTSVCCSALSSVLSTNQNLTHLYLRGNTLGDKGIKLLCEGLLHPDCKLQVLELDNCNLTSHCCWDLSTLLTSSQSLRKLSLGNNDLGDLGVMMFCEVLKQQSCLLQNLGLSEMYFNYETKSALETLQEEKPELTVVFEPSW

In data set [14] the test system is Rattus norvegicus. In words: Anti-inflammatory activity in DNBS-induced Sprague-Dawley rat colitis model assessed as DNBS-induced IL-1beta levels in colon at 12.5 mg/kg/day, ig for 6 days simulatneously with 6 days of DNBS-challenge by ELISA (reference value: 22.3 +/- 2.9 ng/mg). In kind it is functional.

Activity calls are given as the source filed them. The calls are words filed in the database; no cut-off is given here.

NACHT, LRR and PYD domains-containing protein 3 (Mus musculus), sequence (Q8R4B8 whole entry, the tested form may be a part): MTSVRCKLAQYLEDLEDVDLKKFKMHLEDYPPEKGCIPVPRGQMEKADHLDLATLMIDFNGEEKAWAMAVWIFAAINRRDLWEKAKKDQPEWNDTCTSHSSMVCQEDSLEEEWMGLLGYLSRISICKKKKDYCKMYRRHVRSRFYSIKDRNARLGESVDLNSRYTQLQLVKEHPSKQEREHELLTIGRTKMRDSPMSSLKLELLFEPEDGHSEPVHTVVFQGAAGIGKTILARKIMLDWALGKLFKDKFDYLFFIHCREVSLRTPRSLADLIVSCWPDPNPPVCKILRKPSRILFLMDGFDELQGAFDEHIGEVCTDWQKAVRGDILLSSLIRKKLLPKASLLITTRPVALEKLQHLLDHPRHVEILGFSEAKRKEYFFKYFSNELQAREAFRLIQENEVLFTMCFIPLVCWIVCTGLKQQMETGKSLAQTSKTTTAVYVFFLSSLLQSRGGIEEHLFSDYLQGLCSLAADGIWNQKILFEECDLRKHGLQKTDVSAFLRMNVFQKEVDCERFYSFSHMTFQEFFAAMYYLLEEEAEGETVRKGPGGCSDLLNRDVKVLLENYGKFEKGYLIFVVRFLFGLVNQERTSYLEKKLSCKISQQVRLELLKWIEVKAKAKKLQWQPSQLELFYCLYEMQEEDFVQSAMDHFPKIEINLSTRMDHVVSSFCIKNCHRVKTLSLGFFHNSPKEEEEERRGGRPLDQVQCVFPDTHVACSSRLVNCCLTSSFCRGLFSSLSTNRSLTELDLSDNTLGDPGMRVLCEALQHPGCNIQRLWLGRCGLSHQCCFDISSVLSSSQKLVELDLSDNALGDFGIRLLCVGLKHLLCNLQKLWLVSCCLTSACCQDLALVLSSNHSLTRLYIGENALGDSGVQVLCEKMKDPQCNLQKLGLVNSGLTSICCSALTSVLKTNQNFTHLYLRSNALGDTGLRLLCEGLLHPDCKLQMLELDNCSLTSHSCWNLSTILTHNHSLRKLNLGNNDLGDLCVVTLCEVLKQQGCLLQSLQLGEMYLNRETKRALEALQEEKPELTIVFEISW

Turning to `C=C(Cc1ccccc1Cl)C(=O)OCC`, the inhibition entry (in data set [1]; in data set [2]; in [6]; in data set [7]; in [9]; in the data set listed under Mus musculus) was “Active” each time. Further, in [13], the inhibition entry is “Active”. Moreover, the results for the Activity in the data set with Rattus norvegicus [3], in the data set with Rattus norvegicus [8] and in the data set with Rattus norvegicus [14] were 2.2%, 4.8% and 16.4 ng/mg, respectively. The CC50 at 72 h in [4] was more than 100 µM. The inhibition in [5] was 33.6%; in data set [10], 29%. The Drug metabolism entry in data set [11] is given as “Metabolite_Detected”. In [12], this compound came in with a Stability of more than 99.5%.
